# Data as given in ChEMBL document CHEMBL1687917, “Increased bioavailability of tricin-amino acid derivatives via a prodrug approach” (J Med Chem, 2011).
# Key:
# Plasma [1] = test: Plasma concentration in Crl:CD (SD) rat at 300 mg/kg, po after 0.5 to 4 hrs; type: ADME, organism-based; design: dose 300 mg/kg, route oral; conditions: in vivo
# How it was run: (§1)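 Tricin was suspended in 1% aqueous methylcellulose (10 mL kg^-1), sonicated and given as a single gavage dose of 100, 300 or 1000 mg kg^-1 to male and female Crl:CD (SD) rats. Tail blood was taken at 0, 0.5, 2 and 4 h, and plasma tricin was quantified by RP-HPLC; means ± SEMs, n = 3.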
# Plasma [2] = test: Plasma concentration in Crl:CD (SD) rat at 1000 mg/kg, po after 0.5 to 4 hrs; type: ADME, organism-based; design: dose 1000 mg/kg, route oral; conditions: in vivo; how it was run: as §1
# Plasma [3] = test: Plasma concentration in Crl:CD (SD) rat at 100 mg/kg, po after 0.5 to 4 hrs; type: ADME, organism-based; design: dose 100 mg/kg, route oral; conditions: in vivo; how it was run: as §1
# [4] = AUC (0 to 8 hrs) in Crl:CD (SD) rat at 1000 mg/kg, po after 0.5 to 8 hrs; type: ADME, organism-based; design: time < 8 hr, dose 1000 mg/kg, route oral; conditions: plasma
# How it was run: (§2)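 Male Crl:CD (SD) rats were given a single oral bolus of the prodrug by gavage at 100, 300 or 1000 mg kg^-1. Blood was drawn from the tail at 0, 0.5, 2, 4 and 8 h, and plasma was separated by centrifugation (6000 rpm, 10 min, 4 °C) and held at -25 °C for no more than 19 days. Released tricin was quantified. Two Cmax values were reported, with AUC over 0-8 h; means ± SEMs, n = 3.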
# Mus musculus [5] = test: Toxicity in Crlj:CD1 (ICR) mouse assessed as abnormal blood chemistry at 300 mg/kg/day, po for 14 days; type: organism-based; design: route oral; conditions: in vivo, 336 h
# Mus musculus [6] = test: Toxicity in Crlj:CD1 (ICR) mouse assessed as abnormal body weight at 300 mg/kg/day, po for 14 days; type: organism-based; design: route oral; conditions: in vivo, 336 h
# [7] = Cmax in Crl:CD (SD) rat at 300 mg/kg, po after 0.5 to 8 hrs by RP-HPLC; type: ADME, organism-based; design: dose 300 mg/kg, route oral; conditions: in vivo; how it was run: as §2
# Mus musculus [8] = test: Toxicity in Crlj:CD1 (ICR) mouse assessed as abnormal autopsy test at 300 mg/kg/day, po for 14 days; type: organism-based; design: route oral; conditions: in vivo, 336 h
# [9] = Cmax in Crl:CD (SD) rat at 100 mg/kg, po after 0.5 to 8 hrs by RP-HPLC; type: ADME, organism-based; design: dose 100 mg/kg, route oral; conditions: in vivo; how it was run: as §2
# [10] = Stability of the compound in MDCK cell lysate assessed as half life; type: ADME, cell-based, Canis lupus familiaris; conditions: dog
# How it was run: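 Whole-cell lysate was prepared from 1.33 × 10⁶ MDCK cells with lysis buffer, and prodrugs were incubated with it. Half-life was taken as the time to 50% release of parent drug through carbamate hydrolysis by endogenous enzymes; means ± SEMs, n = 3.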
# Mus musculus [11] = test: Toxicity in Crlj:CD1 (ICR) mouse assessed as abnormal appearance at 300 mg/kg/day, po for 14 days; type: organism-based; design: route oral; conditions: in vivo, 336 h
# [12] = AUC (0 to 8 hrs) in Crl:CD (SD) rat at 300 mg/kg, po after 0.5 to 8 hrs; type: ADME, organism-based; design: time < 8 hr, dose 300 mg/kg, route oral; conditions: plasma; how it was run: as §2
# [13] = AUC (0 to 8 hrs) in Crl:CD (SD) rat at 100 mg/kg, po after 0.5 to 8 hrs; type: ADME, organism-based; design: time < 8 hr, dose 100 mg/kg, route oral; conditions: plasma; how it was run: as §2
# Mus musculus [14] = test: Toxicity in Crlj:CD1 (ICR) mouse assessed as abnormal hematology at 300 mg/kg/day, po for 14 days; type: organism-based; design: route oral; conditions: in vivo, 336 h
# [15] = Cmax in Crl:CD (SD) rat at 1000 mg/kg, po after 0.5 to 8 hrs by RP-HPLC; type: ADME, organism-based; design: dose 1000 mg/kg, route oral; conditions: in vivo; how it was run: as §2
# Mus musculus [16] = test: Toxicity in Crlj:CD1 (ICR) mouse assessed as abnormal food consumption at 300 mg/kg/day, po for 14 days; type: organism-based; design: route oral; conditions: in vivo, 336 h
Compound,Cp (Plasma [1]),Cp (Plasma [2]),Cp (Plasma [3]),AUC(0-t) at 8 h [4],Activity (Mus musculus [5]),Activity (Mus musculus [6]),Cmax [7],Activity (Mus musculus [8]),Cmax [9],half-life [10],Activity (Mus musculus [11]),AUC(0-t) at 8 h [12],AUC(0-t) at 8 h [13],Activity (Mus musculus [14]),Cmax [15],Activity (Mus musculus [16])
COc1cc(-c2cc(=O)c3c(O)cc(O)cc3o2)cc(OC)c1O [TRICIN],< 60 ng/mL,< 60 ng/mL,< 60 ng/mL,,,,,,,,,,,,,
COc1cc(-c2cc(=O)c3c(O)cc(O)cc3o2)cc(OC)c1OC(=O)N[C@@H](C)C(=O)N[C@@H](CCC(=O)O)C(=O)O,,,,21500 ng·h/mL,Non-toxic,Non-toxic,2870 ng/mL,Non-toxic,692 ng/mL,2.75 h,Non-toxic,15100 ng·h/mL,10300 ng·h/mL,Non-toxic,2880 ng/mL,Non-toxic
